# Assay outcomes: PubChem BioAssay, several laboratories
# zVAD death inh: L929 zVAD cell death inhibition; L929 zVAD necroptosis rescue, ATP luminescence, 24 h; with zVAD 60 µM; viability rescue, % at 10 µM; 220,000 compounds, 0.38% hits; AID 1377;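 active means activation, scaled between plate controls, above about 75%, limit read from the data; inactive means activation under that limit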
# TNF necrop inh: blocks TNF-alpha induced death of Jurkat FADD-/- cells; AID 463075; 220,000 compounds, 0.068% hits; activation (protection from cell death), % at 10 µM; Jurkat FADD-/- TNF necroptosis rescue, ATP luminescence, 24 h; 0 = TNF only, 100 = no-TNF cells;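 active means activation, meaning protection from cell death, of at least 50% relative to plate controls; inactive means activation below 50%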;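 further: necroptosis triggered by 40 ng/mL TNF-alpha added together with compound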
# Hep lipid drop: modulators of hepatic lipid droplet formation; inhibition, % at 6.5 µM; AML12 mouse hepatocytes, oleate lipid droplets, BODIPY imaging; 240,000 compounds, 0.4% hits;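 active means lipid droplet intensity inhibited by at least 50%, with more than 500 cells counted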
#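 Technique: fluorescence imaging, 20x objective, two fields per well / Assay system: AML12 hepatocytes (mouse) / Measure: % inhibition of lipid droplet signal / Doses: 6.5 µM single-point dosing / Incubation: overnight exposure / Reagent: 100 µM oleic acid challenge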
# Pf gametocyte: P. falciparum stage V gametocyte viability inhibition; P. falciparum stage V gametocytes, ATP luminescence, 24 h; 150,000 compounds, 0.065% hits; inhibition, % at 10.9 µM; AID 743093;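 active means inhibition above the mean plus 3 SD of compounds within the control limits, set per campaign, cut at about 38% in these data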
# Arbovirus anti: blocks arbovirus infection | arbovirus infection cell-based antiviral screen | 200,000 compounds, 0.37% hits | inhibition, % at 10 µM | AID 1251; in the data active means inhibition above about 30%
# zVAD death conf: confirmed blocker of zVAD induced death in L929 cells. activation (protection from necroptosis), % at 10 µM. shares compounds with zVAD death inh. 760 compounds, 16% hits. AID 463117. L929 zVAD-induced necroptosis rescue, ATP luminescence, 24 h;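 active means mean protection from necroptosis of at least 50% over duplicate tests; inactive means mean protection below 50%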
# Hits are given with their value; – = inactive; · = no result shown. Hits are enriched below; roughly 0.91% of the tested compounds scored in any of these assays.
SMILES,zVAD death inh,TNF necrop inh,Hep lipid drop,Pf gametocyte,Arbovirus anti,zVAD death conf
CC1CCCC(NC(=O)CCNS(=O)(=O)c2ccc(Br)cc2)C1C (configuration not stated),77.3,–,–,·,–,–
COc1cccc(NC(=O)CNC(=O)[C@@H]2Cc3ccccc3CN2C(=O)OC(C)(C)C)c1,·,·,–,·,·,·
c1ccc(-n2cnc3cc(NCc4ccncc4)ccc32)cc1,83,–,–,–,–,58
CC(C)OC(=O)CSc1nnc(-c2ccccn2)n1N,–,–,–,–,·,·
CCOc1cc(/C=N/Nc2nc3ccccc3[nH]2)cc(Br)c1OCC(=O)N(C)C,78.5,–,–,·,–,57.6
Nc1[nH]nc2ncc3cc4ccccc4nc3c12,82.1,–,–,–,–,–
O=C(Nc1ccccc1)Nc1nccs1,85,–,·,–,–,–
N#CC(C#N)=C1C(=O)N(CCN2CCCCC2)c2ccccc21,89.9,–,–,–,·,–
O=C(c1ccco1)N1CCN(C(=O)c2ccc(COc3ccc4c(c3)CCC4)o2)CC1,83.1,–,·,–,–,–
CCc1nnc(NC(=O)CCC(=O)NC2CCCCCC2)s1,·,·,–,·,·,·
CC(C(=O)Nc1ccncc1)(c1ccccc1)c1ccccc1,–,–,–,–,–,·
Cc1nc(C)c(C(=O)O)c(-c2cccs2)c1C(=O)O,–,–,–,–,·,·
Cc1ccc2nc3ccc(N4CCCCCCC4)nn3c(=O)c2c1,87.2,–,·,·,–,–
Cc1cc(NC(=O)COc2ccccc2C)ccc1NC(=O)c1cccs1,·,·,–,·,·,·
CCN1C(=O)/C(=C2/C=Cc3ccccc3N2C)OC1=S,–,–,–,·,–,·
CC(=O)Nc1ccc(C(=O)OCC(=O)Nc2ccccc2Sc2ccccc2)cc1,–,–,–,–,–,·
CS(=O)(=O)c1ccc2nc(NC(=O)Cc3ccccc3)sc2c1,76.1,–,–,·,–,–
CCOc1cc(/C=C/C(=O)c2ccc(O)cc2)ccc1OCC(=O)N(C)C,105.1,–,–,–,–,–
COc1ccc(/C=N/Nc2nc3ccccc3o2)cc1O,86.0,–,–,–,–,–
CCc1ccc(N(CC(=O)NC2CCCCC2)C(=O)CCC(=O)Nc2ccccn2)cc1,·,·,–,·,·,·
O=C(Nc1nccs1)c1cccc(NC(=O)C(F)(F)F)c1,97,–,–,–,·,–
Cc1cc(N/N=C/c2ccncc2)nc2ccccc12,81.2,50.4,–,–,–,77.1
COc1cc(/C=N/NC(=O)c2ccc3ccccc3c2)ccc1Oc1ccc([N+](=O)[O-])cn1,76,–,56,–,–,–
O=C(CSc1nnnn1-c1ccc(O)cc1)Nc1cccc(S(=O)(=O)N2CCCC2)c1,88,–,–,–,–,89
CC(C)[C@H](NC(=O)[C@@H]1Cc2ccccc2CN1C(=O)OC(C)(C)C)C(=O)NC1CCCC1,·,·,–,·,·,·
SMILES,zVAD death inh,TNF necrop inh,Hep lipid drop,Pf gametocyte,Arbovirus anti,zVAD death conf
COc1cc(C(=S)N2CCOCC2)cc(Br)c1OS(=O)(=O)c1ccccc1,·,·,–,–,·,·
CCc1ccccc1NC(=O)CN1C(=O)c2ccccc2S1(=O)=O,·,·,–,·,·,·
Nc1ccc(-c2ccc(C(=O)O)s2)cn1,–,–,–,–,–,·
CC(C)Nc1nnc(SCC(=O)Nc2ccc3c(c2)C(=O)c2ccccc2C3=O)s1,81,–,–,·,–,–
COc1ccc2nc(NC(C)=O)sc2c1,–,–,·,·,–,·
COc1cc2c(cc1OC)CN(CC(=O)Nc1ccc(C)cc1)CC2,–,–,·,·,–,·
CN(C)C=NC(=O)/C(C#N)=C1\CCc2ccccc2N1,83.4,–,·,–,–,–
O=C(OCn1ncc(Cl)c(Cl)c1=O)c1ccccc1Cl,102,–,·,–,–,64
Cc1cn(-c2cc(C(=O)Nc3ccc(C)c(NC(=O)N4CCNC4=O)c3)cc(C(F)(F)F)c2)cn1,79,–,–,–,·,51
Cc1sc2nc(SCC(=O)N(C)c3ccccc3)n(C)c(=O)c2c1C,·,·,–,·,·,·
COc1cc(/C=N\Nc2nc3ccccc3[nH]2)cc(OC)c1OC,81.2,–,·,·,–,–
Cc1nc2cc(NC(=O)NCc3ccc4c(c3)OCO4)ccc2o1,–,–,–,·,–,·
COc1ccc(N=Cc2c(O)[nH]c3ccccc23)cc1,77,–,·,–,–,76
Nc1c(C(=O)NCC2CCCO2)c2nc3ccccc3nc2n1-c1ccccc1 (configuration not stated),85.8,–,·,–,–,–
N#CC(C#N)=C1C(=O)N(CCN2CCOCC2)c2ccccc21,86.1,–,–,–,·,–
CCN(CC)c1ccc(NC2CC(=O)N(CCc3ccc(OC)cc3)C2=O)cc1 (configuration not stated),–,–,–,–,·,·
CC(=O)Nc1ccc(/C=N/Nc2nc3ccccc3s2)cc1,82.0,62.6,–,–,·,82.5
FC(F)(F)c1cnc2c(-c3ccccc3)n[nH]c2c1,77,–,–,–,–,–
Cn1c(C(=O)NCCCN2CCCCCC2)cc2c(=O)n(C)c3ccccc3c21,83.1,–,–,·,–,–
CCC(C)[C@H]1CNCCN1CCC12CC3CC(CC(C3)C1)C2 (some centres not stated),·,·,·,–,·,·
Cc1ccc(C(=O)NCC(=O)OC(C)C(=O)Nc2ccc(N(C)C)cc2)s1 (configuration not stated),–,–,–,–,–,·
CCN1C(=O)c2ccccc2S(=O)(=O)c2ccc(C(=O)NCCOC)cc21,·,·,–,·,·,·
CCSc1nnc(NC(=O)Nc2cccc(C)c2)s1,–,–,–,–,·,·
CC1CC(C)CN(S(=O)(=O)CC23CCC(CC2=O)C3(C)C)C1 (configuration not stated),·,·,–,·,·,·
Cc1ccc(CNCCCSc2ncccn2)cc1,·,·,–,·,·,·
SMILES,zVAD death inh,TNF necrop inh,Hep lipid drop,Pf gametocyte,Arbovirus anti,zVAD death conf
C/C(=N/NC(=O)c1nnn(-c2nonc2N)c1COc1ccccc1)c1ccc(O)cc1,·,·,–,·,·,·
COc1ccc(CCNC(=O)Oc2ccccc2)cc1OC,·,·,–,·,·,·
O=C(Nc1cc(S(=O)(=O)N2CCCC2)ccc1OCC(F)(F)F)c1ccccc1F,·,–,–,–,–,·
COc1ccc(Nc2nnc(SC(C(=O)Nc3cc(C)ccc3C)c3ccccc3)s2)cc1 (configuration not stated),–,–,–,–,–,·
COc1ccc(CCNC(=O)C/C(C)=N/NC(=O)C(c2ccccc2)c2ccccc2)cc1OC,80.3,–,–,–,·,–
Cn1c(=O)cc(SCC(=O)Nc2ccccn2)c2ccccc21,81.5,–,·,·,–,–
CCCc1cc(C(=O)Nc2nccs2)cs1,99,–,–,–,–,80
Cc1ccc(NC(=O)COC(=O)c2ccc3c(c2)NC(=O)C2CCCN32)cc1C (configuration not stated),90,–,·,–,–,61
Oc1[nH]c2ccccc2c1/C=N/c1nccs1,76,–,·,–,–,–
CCCCOC(=O)c1ccc(NC(C)=O)cc1,–,–,·,–,–,·
O=C(c1ccco1)N1CCN(C(=O)c2ccc(COc3ccc(Cl)cc3Cl)o2)CC1,86.4,–,·,–,·,–
Nc1c(NC=O)c(=O)n(Cc2ccccc2)c(=O)n1Cc1ccccc1,·,·,·,–,·,·
